# According to PubChem BioAssay:
# Activity calls are given as the source filed them.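 Rule for the calls, unless noted: active = inhibition at or above 50% at 10 µM; inactive = inhibition below 50%.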
# Assays:
# [1] = inhibitors of TNFa-induced NFkB p65 translocation, primary screen, imaging, HUVEC, MLSMR starter and 10KST1 sets (AID 438;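 active = inhibition above 20% together with a positive visual image hit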;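 note: compound added about 3h40 before a 20 min TNFalpha stimulation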;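 for inhibition: signal is the nuclear over cytoplasmic p65 intensity ratio per well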); conditions: HUVEC TNFa-induced p65 nuclear translocation; cell count: measured here: nuclei count (cytotoxicity indicator), at 2.08 µM; inhibition: at 2 µM, stronger effect = higher value, 0% TNFa-plus-vehicle, 100% no-TNFa wells
# [2] = inhibitors of mutant huntingtin aggregation, primary screen, imaging, exon1htt(103Q)mCFP cells, high-content imaging (AID 483;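 active = visual image review flags a hit and inhibition of aggregation exceeds 20%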;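 note: compound exposure lasted 3 days before fixation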;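 for nuclei count: percent of the per-plate median nuclei count of sample wells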); conditions: exon1htt(103Q)mCFP cell line, aggregate imaging, at 2 µM; inhibition of aggregation: stronger effect = higher value; nuclei count: measured here: cell count, toxicity
# [3] = inhibitors of E-selectin induction by TNFa, primary screen, imaging, HUVEC, immunofluorescence, MLSMR starter and 10KST1 sets (AID 487;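 active = visually confirmed hit in the image check and inhibition above 20%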;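 for inhibition: signal is fraction of cell area covered by stained E-selectin grains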;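 for nuclei count: 100% = median nuclei count of all wells on the same plate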); conditions: HUVEC TNFalpha-induced E-selectin immunofluorescence imaging, at 2 µM; inhibition: stronger effect = higher value; nuclei count: measured here: cell number, toxicity
# [4] = target: Voltage-gated potassium channel subunit beta-2 (Rattus norvegicus) (UniProt P62483); assay: KvBeta enzyme negative modulators, primary screen, biochemical, NADPH fluorescence (AID 622;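 active = fluorescence slope higher than the sample average by over 3 SD, cut at about -0.22 in these data, passing the limit was not always enough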;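 note: slope of raw intensity against log time taken from 70 to 1610 s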); conditions: recombinant KvBeta, 4-cyanobenzaldehyde reduction, at 10 µM, stronger effect = higher value
# Voltage-gated potassium channel subunit beta-2 (Rattus norvegicus), sequence (P62483 whole entry, looked up): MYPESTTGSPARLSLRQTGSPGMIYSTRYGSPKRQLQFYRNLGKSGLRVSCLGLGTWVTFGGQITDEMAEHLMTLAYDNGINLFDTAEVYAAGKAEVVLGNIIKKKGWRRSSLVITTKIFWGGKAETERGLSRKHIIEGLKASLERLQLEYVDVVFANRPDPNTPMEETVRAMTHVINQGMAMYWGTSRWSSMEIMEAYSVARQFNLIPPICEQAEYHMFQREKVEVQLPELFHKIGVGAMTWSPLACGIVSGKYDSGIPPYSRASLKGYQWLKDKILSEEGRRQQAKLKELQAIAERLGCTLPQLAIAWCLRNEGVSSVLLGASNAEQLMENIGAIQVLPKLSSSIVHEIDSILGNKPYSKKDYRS
# [5] = target: Voltage-gated potassium channel subunit beta-2 (Rattus norvegicus) (UniProt P62483); assay: KvBeta positive modulators, primary screen, biochemical, NADPH fluorescence (AID 623;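 active = NADPH fluorescence slope more negative than the mean of all samples by about 3 SD, 99.7% confidence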;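 note: fluorescence intensity change per second fitted from 20 to 320 s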); conditions: Recombinant KvBeta, NADPH fluorescence decrease slope, 10 min; at 10 µM; stronger effect = lower value
# [6] = target: Alpha-2C adrenergic receptor (Homo sapiens) (UniProt P18825); assay: modulators of alpha2C/GIRK thallium flux, primary screen, cell-based, HEK293 alpha2C/GIRK1/2 (AID 624;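 active = fluorescence slope after compound addition differing from the mean of all screened samples at 99.7% confidence, in either direction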;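 note: slope of fluorescence ratio to pre-addition baseline per second over 15 to 24 s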); conditions: thallium flux BTC fluorescence, at 10 µM, actives lie on both sides
# Alpha-2C adrenergic receptor (Homo sapiens), sequence (P18825 whole entry, looked up): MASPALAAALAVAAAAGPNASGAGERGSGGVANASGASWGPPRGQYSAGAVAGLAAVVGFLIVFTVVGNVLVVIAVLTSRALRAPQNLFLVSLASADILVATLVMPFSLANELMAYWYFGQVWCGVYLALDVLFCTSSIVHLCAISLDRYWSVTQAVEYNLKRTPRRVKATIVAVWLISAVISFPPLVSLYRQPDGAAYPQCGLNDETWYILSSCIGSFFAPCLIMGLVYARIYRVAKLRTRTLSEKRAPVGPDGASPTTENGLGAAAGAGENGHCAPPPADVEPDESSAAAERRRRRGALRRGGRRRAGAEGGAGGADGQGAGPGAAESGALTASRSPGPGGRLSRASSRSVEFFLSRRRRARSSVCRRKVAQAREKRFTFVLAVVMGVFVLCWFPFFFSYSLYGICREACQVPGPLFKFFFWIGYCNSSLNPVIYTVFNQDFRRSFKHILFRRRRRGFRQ
# [7] = inhibitors of larval lipid processing in zebrafish, primary screen, whole organism, PED6 fluorescence, gall bladder and intestine (AID 686;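 active = a full or partial loss of lipid-probe fluorescence in the fish gall bladder, intestine or both, judged by eye; inactive = no fluorescence loss, or compound toxic to the fish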;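 note: larvae 5 to 7 days old with five fish per well; signal comes from phospholipase A2 cleavage of quenched PED6 carried via bile; overnight exposure to compound and PED6 before scoring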); conditions: Zebrafish larvae PED6 lipid processing, fluorescence scoring; screened at 20 µM (by protocol)
# Method in brief: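 System: live zebrafish larvae aged 5-7 days, whole organism; measure: graded gall bladder and intestinal fluorescence inhibition per well; incubation: overnight exposure; reagent: ingested quenched lipid PED6 at 100 nM; signal: By-eye fluorescence microscopy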
# [8] = inhibitors of Sendai virus-induced IRF3 signaling, primary screen, TLR/RLR signaling modifier project, cell-based, Sendai virus stimulus, luciferase, 10K MLSCN set (AID 602276); conditions: HEK293 RL24 IRF3 luciferase reporter, at 10 µM, stronger effect = higher value;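 note: firefly luciferase from ISG56 promoter only with Renilla not read in this screen; 0% = Sendai virus plus DMSO and 100% = medium plus DMSO without virus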
# [9] = inhibitors of poly I:C-induced TLR3 signaling, primary screen, cell-based, poly I:C stimulus, luciferase, 10K MLSCN set (AID 602277;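 active = inhibition of the reporter signal at or above 50%; inactive = inhibition below 50%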); conditions: HEK293-TLR3 RL24 IRF3 luciferase reporter, at 10 µM, stronger effect = higher value
Compound,cell count [1],inhibition [1],inhibition of aggregation [2],nuclei count [2] [%],inhibition [3],nuclei count [3] [%],fluorescence slope [4],NADPH fluorescence slope [5],slope [6],outcome [7],inhibition [8],inhibition [9]
Clc1ccc(Cl)c(-c2nn3c(Cn4cnc5ccccc54)nnc3s2)c1,566,15.8% (inactive),-6.5% (inactive),102,-91.4% (inactive),121,-0.446 (inactive),-3.8e-05 (inactive),0.00462 (inactive),inactive,13.6% (inactive),13.1% (inactive)
Cc1nn(C(=O)c2ccccc2)c2c1C(=O)CC(C)(C)C2,380,1.3% (inactive),-11.8% (inactive),104,-114% (inactive),112,-0.419 (inactive),-1e-05 (inactive),0.00514 (inactive),inactive,18.8% (inactive),17.1% (inactive)
COCc1nnc(SCC(=O)NC(C)c2ccccc2)n1-c1ccccc1 (stereo not given),308,-1.1% (inactive),5.8% (inactive),94.3,-18.5% (inactive),101,-0.434 (inactive),-3.6e-05 (inactive),0.00455 (inactive),inactive,14.7% (inactive),14.9% (inactive)
Cc1ccc(S(=O)(=O)N2CCN(C(=O)N3CCOCC3)C2c2ccc(N(C)C)cc2)cc1 (stereo not given),377,-0.5% (inactive),0.7% (inactive),98,-44.5% (inactive),121,-0.419 (inactive),-5.2e-05 (inactive),0.00452 (inactive),inactive,12.8% (inactive),8.2% (inactive)
O=C(CN1CCN(c2nc(-c3ccc(Cl)cc3)cs2)CC1)NCc1ccco1,638,-7.3% (inactive),9.3% (inactive),90.1,-53.5% (inactive),108,-0.463 (inactive),-3.9e-05 (inactive),0.00435 (inactive),inactive,-3.86% (inactive),98.3% (active)
O=C(CSc1nc2ccccc2c(=O)n1Cc1ccco1)NCc1ccccc1,399,-6.1% (inactive),1.9% (inactive),87.8,-6.6% (inactive),103,-0.439 (inactive),-4.9e-05 (inactive),0.0067 (inactive),inactive,19.4% (inactive),9.86% (inactive)
O=C(NCCC1=CCCCC1)C1CCN(S(=O)(=O)c2cnc[nH]2)CC1,472,4.5% (inactive),-8.6% (inactive),93.1,-36.1% (inactive),117,-0.367 (inactive),-4.7e-05 (inactive),0.0051 (inactive),inactive,13.7% (inactive),18.8% (inactive)
O=C(NC1CCCCCCC1)C1CCN(c2nc3ccccc3o2)CC1,737,-10.2% (inactive),9.4% (inactive),94.8,-34.9% (inactive),116,-0.334 (inactive),8.8e-06 (inactive),0.0059 (inactive),inactive,6.61% (inactive),-11.1% (inactive)
Cc1sc2nc3n(c(=O)c2c1C)NC(=O)CC3,744,-7.3% (inactive),-15% (inactive),66.7,32.1% (inactive),85,-0.421 (inactive),-2.9e-05 (inactive),0.0069 (inactive),inactive,16.2% (inactive),12.8% (inactive)
O=P(CCNCc1ccco1)(c1ccccc1)c1ccccc1,322,9.5% (inactive),-14.2% (inactive),107,1.5% (inactive),112,-0.382 (inactive),-2.4e-05 (inactive),0.00716 (inactive),inactive,139% (active),91.3% (active)
O=C(Nc1ccc(-c2nc3ncccc3o2)cc1)c1ccc(Br)o1,340,25.6% (inactive),-3.8% (inactive),89.7,8.6% (inactive),100,-0.125 (active),-3.3e-06 (inactive),0.00525 (inactive),inactive,-28.6% (inactive),-98.2% (inactive)
O=C(Nc1ccc2c(c1)OCCO2)C1CCN(C(=O)c2ccc(F)cc2)CC1,397,4.1% (inactive),-5.3% (inactive),96.2,-14% (inactive),117,-0.368 (inactive),-7.6e-05 (inactive),0.00511 (inactive),inactive,-6.3% (inactive),-44.3% (inactive)
CC(=O)N1CN(C2CCCC2)Cc2c1sc1c2CCCC1,793,-14% (inactive),11.7% (inactive),99.2,26.2% (inactive),90.6,-0.433 (inactive),-1.9e-07 (inactive),0.00682 (inactive),inactive,5.21% (inactive),20% (inactive)
COc1ccc(CCN(Cc2cc3cccc(C)c3[nH]c2=O)C(=O)N2CCCC2)cc1OC,207,2.1% (inactive),8.7% (inactive),94.8,11.6% (inactive),91.3,-0.458 (inactive),-8.2e-05 (inactive),0.00488 (inactive),inactive,10.3% (inactive),16.5% (inactive)
CCC(=O)Nc1nn(C)c2nc3c(C)cccc3cc12,724,-9% (inactive),27.6% (inactive),87.7,-53.9% (inactive),102,-0.281 (inactive),-6.4e-06 (inactive),0.00513 (inactive),inactive,-2.08% (inactive),-4.15% (inactive)
Cc1ccc2nc(C3CCN(CC(=O)N4CCCCCC4)CC3)[nH]c2c1,579,-13.8% (inactive),2.2% (inactive),101,-39.2% (inactive),111,-0.453 (inactive),-5.8e-05 (inactive),0.00562 (inactive),active; weak signal in gallbladder and intestine,8.23% (inactive),13.7% (inactive)
CN(C)C(=O)CN(C)S(=O)(=O)c1ccc(Cl)cc1,447,8.7% (inactive),10.6% (inactive),93.2,-2.4% (inactive),113,-0.416 (inactive),-1.2e-05 (inactive),0.00557 (inactive),inactive,7.26% (inactive),6.1% (inactive)
COc1ccccc1CC(=O)NCC1CCCO1 (stereo not given),346,-15.9% (inactive),8.9% (inactive),107,-2.8% (inactive),130,-0.329 (inactive),-4.4e-05 (inactive),0.00554 (inactive),inactive,11.5% (inactive),17.7% (inactive)
O=S(=O)(c1cccc2c(S(=O)(=O)N3CCCC3)cccc12)N1CCCC1,250,-13.4% (inactive),-7.2% (inactive),118,-17.4% (inactive),88.6,-0.355 (inactive),6.6e-06 (inactive),0.00452 (inactive),inactive,18.2% (inactive),21.9% (inactive)
CC(C)c1cc(C(=O)Nc2cccnc2)no1,250,-2.8% (inactive),-12.9% (inactive),103,-9.6% (inactive),115,-0.398 (inactive),-6.1e-05 (inactive),0.00525 (inactive),inactive,-22.1% (inactive),-67.3% (inactive)
Cc1cccc(OCC(=O)Nc2ccc(N3CCCC3)cc2)c1C,553,-2.5% (inactive),-18.4% (inactive),93.1,-53.5% (inactive),83.5,-0.37 (inactive),-6.9e-05 (inactive),0.005 (inactive),inactive,7.46% (inactive),6.78% (inactive)
Cc1cc(C)nc(SCc2ccc3nonc3c2)n1,634,-4.3% (inactive),-20.5% (inactive),114,12.3% (inactive),97.4,-0.282 (inactive),-1.3e-05 (inactive),0.00664 (inactive),inactive; toxic,8.18% (inactive),10.6% (inactive)
COC(=O)c1[nH]c2ccc(C)cc2c1NC(=O)CN1CCN(C(=O)c2ccccc2)CC1,330,-4% (inactive),3% (inactive),99.5,-26.1% (inactive),102,-0.306 (inactive),-3.3e-05 (inactive),0.00437 (inactive),inactive,18.9% (inactive),14.6% (inactive)
COc1cc2c(cc1NC(=O)CSc1nnc(Cc3cccs3)n1C)oc1ccccc12,368,4.7% (inactive),9.3% (inactive),104,-30.5% (inactive),112,-0.45 (inactive),-0.000107 (inactive),0.00401 (inactive),inactive,13.9% (inactive),5.76% (inactive)
CCCCOC(=O)Nc1nccs1,690,-2.6% (inactive),4.5% (inactive),116,-53.6% (inactive),116,-0.404 (inactive),-3.3e-05 (inactive),0.00518 (inactive),inactive,-8.28% (inactive),-28.8% (inactive)
